The values that follow come from ChEMBL document CHEMBL1156169, “Discovery of triarylethanolamine inhibitors of the Kv1.5 potassium channel” (Bioorg Med Chem Lett, 2010).

≈ marks a conversion by molar mass, not a printed value.

Data set [1] can be described thus: Aqueous solubility at pH 7.4. In kind it is physicochemical. The essentials: (§1)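 Solubility measured in buffered aqueous solution at the pH stated for each line and expressed as mg/mL. Solid samples were checked by microscopy under plain polarized light and were crystalline; the specific crystal form was not determined.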
Data set [2] in a line: Aqueous solubility at pH 5.2. The class given is physicochemical. The essentials: as §1
Data set [3] can be described thus: Clearance in rat. In kind it is ADME, organism-based. The conditions noted are these: in vivo.
The nature of data set [4]: Volume of distribution in rat. In kind it is ADME, organism-based. Particulars: in vivo.
Data set [5] is described as follows: Half life in rat. The class given is ADME, organism-based. Particulars: in vivo.
The nature of data set [6]: Plasma concentration in rat at 0.01 mg/kg/min, iv after 20 mins. In kind it is ADME, organism-based. Also noted: route intravenous.
A short description of data set [7]: Plasma concentration in rat at 0.03 mg/kg/min, iv after 20 mins. Set-up: route intravenous. In kind it is ADME, organism-based.
A short description of data set [8]: Plasma concentration in rat at 0.06 mg/kg/min, iv after 20 mins. The class given is ADME, organism-based. Set-up: route intravenous.
Data set [9] in a line: Plasma concentration in rat at 0.2 mg/kg/min, iv after 20 mins. The class given is ADME, organism-based. Set-up: route intravenous.
Data set [10] can be described thus: Plasma concentration in rat at 0.6 mg/kg/min, iv after 20 mins. Also noted: route intravenous. The class given is ADME, organism-based.
A short description of data set [11]: Drug level in rat plasma at 435 ug/kg/min, iv after 1 hr. Particulars: 0.435 mg/kg. The class given is ADME, organism-based.
A short description of data set [12]: Drug level in rat brain at 435 ug/kg/min, iv after 1 hr. The class given is ADME, organism-based. The conditions noted are these: 0.435 mg/kg, read-out: Drug uptake.
A short description of the next data set: in vivo. The conditions noted are these: rat, brain/plasma, iv, 0.435 mg/kg.
Data set [13] can be described thus: Aqueous solubility at pH 7.2. In kind it is physicochemical. In short, it runs like this: as §1

Take `OC(c1cccnc1)(c1cccnc1)C(c1ccccc1)N1CCCC1` (stereo not given): the solubility in data set [1] was 110 µg/mL (≈ 318 µM); in data set [2], 1400 µg/mL (≈ 4050 µM). In [3], this compound returned a clearance of 59 mL/min/kg. In data set [4], the Vd worked out at 3.4 L/kg. The half-life in [5] is 1.1 h. Also, the concentration at 20 min in [6] is 0.185 µM; in data set [7] it was 0.651 µM; in [8], 1.78 µM; in data set [9], 4.9 µM; in data set [10] it was 9.62 µM. Moreover, the concentration at 1 h in [11] worked out at 23.4 µM; in data set [12], 13.7 µM. For the same compound, in the data set “in vivo”, the Kp at 1 h was 0.58.

Regarding `OC(c1cccnc1)(c1cccnc1)C(c1ccccc1)N1CCCCC1` (stereo not given), the solubility in data set [1] came to 5.4 µg/mL (≈ 15 µM).

For the compound `OC(c1cccnc1)(c1cccnc1)C(c1ccccc1)N1CCOCC1` (stereo not given), the concentration in solution in [13] (solubility) came to 43 µg/mL (≈ 119 µM).
